Experiment: Toxicity liver stage against HepG2, at 10uM
Format: cell-based
Design: test concentration 10 uM, cell line HepG2-A16-CD81EGFP
Settings: human, HepG2-A16-CD81EGFP cells; read-out: INHIBITION
In short: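 Uninfected HepG2-A16-CD81EGFP cells, 3 × 10^3 per well, 1536-well, plated on prespotted compound at 10 μM final, parasite-free screening media added to match infected plates; puromycin 10 μM positive, DMSO 0.5% negative; run in parallel with 48 h PbLuc assay at 37 °C, 5% CO2; viability by CellTiter-Glo luminescence, normalized to controls.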

| Compound | cytotoxicity at 10 µM [%] |
| --- | --- |
| Cn1cnnc1S(=O)(=O)C1CCN(S(=O)(=O)c2ccc(Cl)s2)CC1 | -4.72 |
| CC(C)N(C)Cc1nnc2n1CCCN(C(=O)C1CCCO1)C2 (stereo not given) | 19 |
| CC(=O)NCc1noc2c1CN(Cc1cnn(C)c1)CC2 | -1.71 |
| Cc1cc(C)cc(CN2C[C@@H]3OCCN(S(=O)(=O)N(C)C)[C@@H]3C2)c1 | 8.28 |
| O=C(NC1CC1)N1CCc2ccc(=O)n(Cc3ccncc3)c2CC1 | -0.972 |
| CCC(CC)C(=O)N1CCN(C)c2ncccc2C1 | -3 |
| CC(C)CN1C[C@H]2CCN(C(=O)NC3CCCC3)CC[C@H]2S1(=O)=O | 7.31 |
| O=c1[nH]c2c(c(=O)n1C1CCCCC1)CCC2Nc1ccc(Cl)cc1 (stereo not given) | 9.78 |
| CC(C)Cc1nc(OCC(=O)O)c(C#N)c2c1CCC2 | -5.93 |
| CN1CCN(C(=O)c2cc(NC(=O)c3ccccc3)n(C)n2)CC1 | 4.07 |
| O=C(NCCCO)c1nnsc1-c1ccccc1 | 7.47 |
| c1cc(NC2CC3(CCN(Cc4cscn4)C3)C2)ncn1 (stereo not given) | -2.28 |
| Cc1csc2c(C3CCN(CCCOc4ccccc4)CC3)nc(C)n12 | 1.63 |
| CNC(=O)C1CN(C(C)C)CCN1c1ncccn1 (stereo not given) | 1.22 |
| Cc1ncc(CN2CCc3c(nc4cc(C5CC5)nn4c3O)C2)n1C | 6.62 |
| c1ncc(CN2CC(Cc3nccc4cc[nH]c34)C2)cn1 | -1.06 |
| Cc1cc(-c2cnc(N3CCSCC3)nc2-c2ccc(C)s2)on1 | -2.5 |
| Cc1cc(C(=O)NCC(C)C)c2c(C3CCCN3)noc2n1 (stereo not given) | 7.05 |
| O=C1NC2(Cc3ccccc31)CN(CC1CCNC1)C2 (stereo not given) | 9.76 |
| N#Cc1ccccc1OCCN1CCCCC1C(=O)N1CCOCC1 (stereo not given) | -45.6 |
| NC(=O)CS(=O)(=O)Cc1csc(-c2ccccc2)n1 | -9.59 |
| CCCN1CCC(N(C)C(=O)c2cc(C)nc3cc(F)ccc23)CC1 | 0.906 |

| Compound | cytotoxicity at 10 µM [%] |
| --- | --- |
| Cc1nc(NCc2nnc(C)n2C)c2c(CC(C)C)csc2n1 | 9.56 |
| Cc1ccc(CCCC(=O)N2CCC(=O)Nc3cccnc32)s1 | -60.7 |
| Cc1ncsc1CCN(C)Cc1ccc(Br)o1 | -43 |
| Cc1nc(CCCNC(=O)c2cc(F)ccc2O)n[nH]1 | -5.32 |
| CC(C)(C)CCCC(=O)Nc1ccnn1C1CCS(=O)(=O)C1 (stereo not given) | -9.92 |
| CCc1nc(C)c(C(C)N(C)CCc2ccncc2)s1 (stereo not given) | 23.5 |
| Cc1noc(C)c1CCC(=O)N1CCCCC1CNS(C)(=O)=O (stereo not given) | 8.71 |
| COc1ccc(NC(=O)CN2CCCCC2C2OCCO2)cc1 (stereo not given) | 30.9 |
| O=C(NC1CCN(C2CC2)CC1)NC1CCOc2ccc(Br)cc21 (stereo not given) | -3.43 |
| CCOc1nnc(CN(C)C2CCCN(c3ccc(C)nn3)C2)s1 (stereo not given) | 13.2 |
| CCN(C(c1cccnc1)c1cc(C)cc(C)c1)S(C)(=O)=O (stereo not given) | 2.88 |
| COc1ccc2cc(CN(C)C(C)c3nc(C4CC4)no3)ccc2c1 (stereo not given) | 3.18 |
| Cn1ncc2c(=O)[nH]c(CN3CCCc4cc(F)cc(F)c43)nc21 | -1.76 |
| CS(=O)(=O)NCC1(c2ccccc2Br)CC1 | -5.51 |
| CN(C)S(=O)(=O)NCC1(c2ccccc2Br)CC1 | 1.94 |
| CN(CC(=O)NCC(F)(F)F)Cc1nc2c(s1)CCCC2 | 19 |
| Cc1ccc(CNC(=O)c2c[nH]nc2NC(=O)C2CCC2)cc1 | 2.05 |
| Cc1nc(-c2ccccc2)n(CC(=O)NC(C2CC2)C2CC2)n1 | 11 |
| CN1CCN(c2ncc(CNCCCc3cccc(F)c3)cn2)CC1 | -13.2 |
| CCOc1ccc(Cl)cc1NC(=O)N1CCC(n2cncn2)CC1 | 4.93 |
| CC(C)c1nc(CNC2CCN(C(=O)OC(C)(C)C)CC2)cs1 | -1.72 |
| CC(=O)N1CCC(NC(=O)NCc2ncc(-c3ccccc3)o2)CC1 | -44.7 |

| Compound | cytotoxicity at 10 µM [%] |
| --- | --- |
| Cc1cc(C(C)NCCN2CCC(N(C)C)CC2)c(C)s1 (stereo not given) | -0.85 |
| Cc1cc(NCCOCCS(C)(=O)=O)nc2ccccc12 | 4.4 |
| Nc1cc2c(nn1)CCN(C(=O)c1csc(-c3ccccc3)n1)C2 | -12.4 |
| O=C(C(CNCc1ccsc1)c1ccccc1)N1CCOCC1 (stereo not given) | -7.32 |
| Cc1cc(C)nc(N2CCN(C(=O)c3cc(Cl)c[nH]3)CC2)n1 | -4 |
| CCN(CC)c1ccc(NS(=O)(=O)c2cncc(F)c2)cn1 | -8.37 |
| CNC(=O)[C@H]1C[C@@H]2CN(C(=O)c3cncc(C)c3)C[C@@H]2N1C | -107 |
| Cc1ccc(NC(=O)N2CCC3(CCC(C(=O)N(C)C)O3)CC2)cc1 (stereo not given) | -99.2 |
| OCCNc1cc(-c2ccccc2)ncn1 | -7.94 |
| OCCNc1cc(-c2ccncc2)ncn1 | -7.88 |
| CCc1cc(NC(CCO)c2ccc(OC)cc2)n2nccc2n1 (stereo not given) | -30.4 |
| COCCc1ncc(CN2CCC3(CCCN(CC4CC4)C3)C2)cn1 (stereo not given) | -4.07 |
| Cc1ncsc1-c1nc(Cc2cccs2)nn1C1CCN(C)CC1 | -4.51 |
| CCOC(=O)N1CCN(c2nc(C)ncc2CC)CC1 | -61.2 |
| COc1cc(CN2CC(=O)N(c3ccc(C)cc3)CC2C)cc(OC)c1 (stereo not given) | 1.28 |
| CN(CCc1noc(C2CC2)n1)C(=O)CCc1cc2n(n1)CCCNC2 | -0.645 |
| Cn1ccnc1CN1CCN(Cc2ccccc2)[C@@H]2CS(=O)(=O)C[C@@H]21 | -3.41 |
| Cc1ccc([C@@H]2CN(C(=O)c3ccsc3)C[C@H]2NC(=O)C2CC2)cc1 | 2.93 |
| O=C(O)c1cc(C2=CCCCC2)cc(S(=O)(=O)NCc2ccccn2)c1 | -46.6 |
| CCN(C)Cc1n[nH]c(=O)n1-c1ccc(C)c(C)c1 | 6.27 |
| CCN1CCCC(c2c(-c3ccccc3)ncn2Cc2cccnc2)C1 (stereo not given) | -6.75 |
| CC(C)C(C)N(Cc1cnc2ccccc2n1)Cc1ccco1 (stereo not given) | 14.7 |

| Compound | cytotoxicity at 10 µM [%] |
| --- | --- |
| Fc1cccc(-c2cccc(N3CCC(NC4CCCOC4)CC3)c2)c1 (stereo not given) | 12 |
| CCCc1nc(C)cc(N2CCNC(C(=O)NC3CC3)C2)n1 (stereo not given) | -56.5 |
| CC(C)c1noc(Cn2ncn3cccc3c2=O)n1 | -4.1 |
| O=C(c1cc(F)cc(Cl)c1)N1CCN(CCO)[C@@H]2CS(=O)(=O)C[C@@H]21 | -2.24 |
| COc1ccc(F)c(CN2CCCC3(CCN(S(C)(=O)=O)C3)C2)c1 (stereo not given) | -2.93 |
| CCN1CC2(CCC1=O)CCN(Cc1nncn1C(C)C)CC2 | 8.39 |
| COc1cccc(N2CCC(N3C[C@@H](NC(C)=O)[C@H](C(C)C)C3)CC2)c1 | -9.98 |
| N[C@H]1CN(Cc2cnc(N3CCCC3)nc2)C[C@@H]1C1CC1 | -45.5 |
| Cc1ccc(C(=O)Nc2ccc(OC3CCN(C)CC3)cc2)c(C)c1 | 7.48 |
| COc1nccnc1N1CCN(Cc2ccc3c(c2)OCO3)C(=O)C1 | -1.65 |
| O=C(O)C(c1ccc2c(c1)OCCO2)N1CCCC1 (stereo not given) | -5.38 |
| O=C1CC2(CCN(CC3CCOC3)CC2)CN1Cc1cc(F)cc(F)c1 (stereo not given) | -18.9 |
| CN(c1ccc(C(=O)NCCCN2CCOCC2)c(Cl)c1)S(C)(=O)=O | -11.2 |
| O=C(O)c1cc(-c2cccs2)nc2c(Cl)cnn12 | -8.33 |
| Cc1nc(CN(C)C2CCCN(c3cccnn3)C2)nc2ccccc12 (stereo not given) | -0.164 |
| Cn1ncc2c(=O)[nH]c(CN(Cc3ccco3)C3CC3)nc21 | -9.8 |
| Cc1ccc(NC2CCN(C(=O)c3ccc(F)c(C)c3)CC2)nn1 | 2.37 |
| Cc1nccn1C1CCCN(C(=O)c2ccc3c(c2)OCCCO3)C1 (stereo not given) | -12.9 |
| CCn1c(CN2CCN(CCOC)CC2)nc2c(F)cccc21 | -9.86 |
| Cc1nc(C)n(CC2CCCN2Cc2nc(-c3ccsc3)no2)n1 (stereo not given) | -9.8 |
| CC(C(=O)NCc1ccc(-n2cncn2)nc1)S(C)(=O)=O (stereo not given) | 7.41 |
| Cc1ccc(CN(C)Cc2nc3c(cnn3C)c(=O)[nH]2)c(C)c1 | 0.403 |

| Compound | cytotoxicity at 10 µM [%] |
| --- | --- |
| N#CCCN(C(=O)CN1CCCC1c1ccsc1)c1ccccc1F (stereo not given) | -5.8 |
| CN(Cc1ccncc1)CC(c1cccs1)N1CCOCC1 (stereo not given) | -15.7 |
| COc1ccc(Cl)cc1NCC(=O)NCCc1ccccn1 | -8.26 |
| CSc1ncccc1C(=O)NCc1ccc(CS(=O)(=O)NC(C)C)cc1 | 4.4 |
| Cc1cc(C)n(C2CCCN(C(=O)CCCNc3ncccn3)C2)n1 (stereo not given) | 5.15 |
| Cc1ccc(NC2CCN(C(=O)Cc3cccc(F)c3)CC2)nn1 | -5.23 |
| Cc1ncc(CN2Cc3ccccc3OC3(CCC(CO)CC3)C2)cn1 (stereo not given) | 0.179 |
| Cn1nc(C2CCN(C(=O)Cc3cccc(F)c3)CC2)c2cccnc21 | -0.439 |
| Fc1ccc(CN2CCCn3nnc(COCC4CC4)c3C2)cc1 | -109 |
| COc1cccc(CN2CCC3(CCN(c4ncc(F)cn4)CC3)C2)c1 | -0.664 |
| O=C(c1ccoc1)N1CCOC2(COCCN(c3ncccn3)C2)C1 (stereo not given) | -98.4 |
| COCCN1CCC2(COCCN(Cc3ccc4c(c3)OCO4)C2)C1 (stereo not given) | -0.234 |
| Cc1nc(COC[C@@H]2CC[C@H]3[C@H](CCN3c3ncccn3)O2)cs1 | 2.19 |
| OC1CCN(Cc2c(C3CCCNC3)[nH]c3ncccc23)CC1 (stereo not given) | -0.542 |
| CCN(CC)c1ccc2ccc(C(=O)N(CCOC)CCOC)cn12 | 1.15 |
| O=C(NCC1CC1)[C@@H]1CCO[C@@H]2CCN(CCc3ccccc3)C[C@H]21 | 1.14 |
| COc1cccc(CN2CCC3(COCc4cnc(N(C)C)nc43)C2)c1 (stereo not given) | 11.2 |
| CCS(=O)(=O)Nc1ccc2c(c1)C1(CCOCC1)CN2C | -107 |
| Cc1ccc(NC2COC3(CCN(CC(C)C)CC3)C2)nn1 (stereo not given) | -1 |
| Cn1cc(-c2ncc3c(c2C(=O)O)CCN(CC2CC2)C3)cn1 | -104 |
| Cc1ccc(CN2C[C@@H]3CCCO[C@@H]3[C@H](NS(C)(=O)=O)C2)o1 | 5.16 |
| Cc1noc(C)c1CN1CCc2c(CNc3nccs3)n[nH]c2C1 | 5.28 |

— ChEMBL document CHEMBL4513216, “Probing the Open Global Health Chemical Diversity Library for Multistage-Active Starting Points for Next-Generation Antimalarials” (ACS Infect Dis, 2020)
